Drawing on the array DNA melting data of Ke et al. (doi:10.1101/2024.01.08.574731), this text covers folding enthalpy and Tm for 74 sequences.

Data set [1] in a line: folding enthalpy; higher = less favourable; fluorescence melt of hairpins on a sequencing array, two-state fit. As to conditions: sodium 0.088 M. The essentials: (§1)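 To match UV melts, fitted temperatures were raised by 9.35 °C. These fits were bootstrapped two-state models that gave melting temperature and folding enthalpy, combined by inverse variance over four replicates. The input was normalised Cy3 fluorescence of library hairpins with annealed Cy3 and quencher oligos on a sequenced MiSeq flow cell, imaged in 50 mM Na-HEPES pH 8.0, 25 mM NaCl in 2.5 °C steps up to 60 °C.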

Data set [2] can be described thus: melting temperature; fluorescence melt of hairpins on a sequencing array, two-state fit, raised by 9.35 °C to match UV melts. To be noted: sodium 0.088 M. In outline: as §1

In the case of GTGCCCGCGAAAGCGCAC (((..(((....)))))), the folding enthalpy in data set [1] was -13.5 kcal/mol. Moreover, in data set [2], the Tm came out at 45.5 °C.
In the same order, the values of GCGTTATAACGC ((((....)))) are -30.4 kcal/mol and 55.5 °C.
On the same counts, the results for GATCACGAATGTGATC ((((((....)))))) are -37.5 kcal/mol and 67.7 °C.
On the same counts, the results for GAATTTGAAAAAATTC ((((((....)))))) are -26.6 kcal/mol and 38.8 °C.
For GCTTACGAAAGTACAGC ((((((....))).))), the folding enthalpy in data set [1] is -23.4 kcal/mol. Moreover, the Tm in data set [2] came out at 41.4 °C.
As for GCCCTAGCGAAAGCTGGC (((..(((....)))))), the folding enthalpy in data set [1] was -13.7 kcal/mol. The Tm in data set [2] worked out at 48 °C.
On the same counts, the results for GCGCACCCGAAAGGGCGC (((..(((....)))))) are -20.5 kcal/mol and 67 °C.
For GATCAAAGTGTTGATC ((((((....)))))), the folding enthalpy in data set [1] was -29.6 kcal/mol. For the same sequence, in data set [2], the Tm is 42.4 °C.
GGCGATCCGAAAGGAGCC (((..(((....)))))): the folding enthalpy in data set [1] is -35.4 kcal/mol. The Tm in data set [2] was 53.9 °C.
In the case of GATCAGGCATCTGATC ((((((....)))))), the folding enthalpy in data set [1] is -45.1 kcal/mol. Besides, in data set [2], the Tm came to 55.6 °C.
Turning to GGTACCGAAAGGTGAACC ((((((....)))..))), the folding enthalpy in data set [1] was -15.5 kcal/mol. Further, in data set [2], the Tm is 37.1 °C.
In the same order, the values of GCCGAGGGAAACCTTGGC (((.(((....))).))) are -35.4 kcal/mol and 58.3 °C.
In the same order, the values of GCAGTCCGAAAGGATGC (((.(((....)))))) are -32.1 kcal/mol and 52.3 °C.
In the same order, the values of GCTGAGCGAAAGCTCTGC ((.((((....)))).)) are -31.6 kcal/mol and 66.4 °C.
As for GTGCGCGAAAGCGTTCAC ((((((....)))..))), in data set [1], the folding enthalpy was -11.3 kcal/mol. Further, the Tm in data set [2] was 39.9 °C.
Turning to GTGCGACCGAAAGGTCAC (((..(((....)))))), in data set [1], the folding enthalpy is -13.1 kcal/mol. Also, the Tm in data set [2] was found to be 60 °C.
In the same order, the values of GAATCTGGAAACAGGTTC (((.(((....))).))) are -31.5 kcal/mol and 44 °C.
Turning to CGACCCGGAAACGGATCG (((.(((....))).))), the folding enthalpy in data set [1] was -33.4 kcal/mol. For the same sequence, the Tm in data set [2] came to 48.8 °C.
In the same order, the values of GATCGAGGAAACTCGATC (((((((....))))))) are -44.5 kcal/mol and 62.7 °C.
On the same counts, the results for GGCTTGGGAAACCAAACC ((.((((....)))).)) are -27.8 kcal/mol and 41 °C.
On the same counts, the results for GTCCTATCGAAAGATGAC (((..(((....)))))) are -8.25 kcal/mol and 23.4 °C.
Take GGCTGCGGAAACGCAACC ((.((((....)))).)): in data set [1], the folding enthalpy was -22.3 kcal/mol. Besides, the Tm in data set [2] amounted to 54.7 °C.
Regarding GATCGTCCAGACGATC ((((((....)))))), the folding enthalpy in data set [1] is -42.3 kcal/mol. The Tm in data set [2] stood at 59.8 °C.
On the same counts, the results for GATCTAACGCTAGATC ((((((....)))))) are -20.7 kcal/mol and 38.1 °C.
In the same order, the values of GCCCGGCCGAAAGGCGGC (((..(((....)))))) are -13.2 kcal/mol and 57.6 °C.
In the same order, the values of GATCTTCATAAAGATC ((((((....)))))) are -35.6 kcal/mol and 43.5 °C.
GATCTCGTTTGAGATC ((((((....)))))): in data set [1], the folding enthalpy was -32.9 kcal/mol. Besides, the Tm in data set [2] was found to be 55.6 °C.
As for GCAGCCGAAAGGCAGTGC ((((((....)))..))), the folding enthalpy in data set [1] was -17.4 kcal/mol. In addition, in data set [2], the Tm is 50.6 °C.
GTTAATGGAAACATTAGC (.(((((....))))).): the folding enthalpy in data set [1] was -20.7 kcal/mol. Moreover, the Tm in data set [2] was determined as 34.8 °C.
As to GGGACGTCGAAAGACCCC (((..(((....)))))), the folding enthalpy in data set [1] is -18.4 kcal/mol. Also, the Tm in data set [2] amounted to 41 °C.
For the sequence GCTTACGAAAGTAGTAGC ((((((....)))..))), the folding enthalpy in data set [1] is -27.9 kcal/mol. Besides, the Tm in data set [2] turned out to be 34.8 °C.
On the same counts, the results for GTAGCAGGAAACTGCCAC ((.((((....)))).)) are -14.3 kcal/mol and 36.7 °C.
As to GCACCTGGAAACGGGTGC (((((.(....).))))), the folding enthalpy in data set [1] is -48 kcal/mol. Besides, in data set [2], the Tm was found to be 60.9 °C.
In the same order, the values of GCGTACGAAAGTAGCCGC ((((((....)))..))) are -14.4 kcal/mol and 51.2 °C.
In the same order, the values of GATCTTGGGTAAGATC ((((((....)))))) are -27.6 kcal/mol and 43.2 °C.
In the case of GCAACCTCGAAAGAGTGC (((..(((....)))))), in data set [1], the folding enthalpy was -21.7 kcal/mol. Besides, in data set [2], the Tm worked out at 36.9 °C.
For GCCCAGGGAAACCCGAGC ((.(.((....)).).)), the folding enthalpy in data set [1] is -6.87 kcal/mol. Moreover, the Tm in data set [2] is 28.3 °C.
In the same order, the values of CGAAAGAAATTTCG (((((....))))) are -13.6 kcal/mol and 38.5 °C.
In the same order, the values of GATCTCGTGAGAGATC ((((((....)))))) are -31 kcal/mol and 66.9 °C.
In the same order, the values of GGGAGAGGAAACTCCCCC (((.(((....))).))) are -17.8 kcal/mol and 49.4 °C.
In the case of GACGTCGGAAACGGTGTC (((..((....))..))), the folding enthalpy in data set [1] is -25.7 kcal/mol. For the same sequence, the Tm in data set [2] was 43 °C.
Regarding GATCGTCGTCACGATC ((((((....)))))), in data set [1], the folding enthalpy is -40.6 kcal/mol. In data set [2], the Tm stood at 53.5 °C.
In the same order, the values of GTAGATGGAAACATCTAC (((((((....))))))) are -41.3 kcal/mol and 55.5 °C.
As to GCAAGCTCGAAAGAGTGC (((..(((....)))))), in data set [1], the folding enthalpy was -16.9 kcal/mol. For the same sequence, the Tm in data set [2] worked out at 36.9 °C.
As to GCGACCGAAAGGTACCGC ((((((....)))..))), the folding enthalpy in data set [1] is -21.9 kcal/mol. Besides, the Tm in data set [2] amounted to 47.2 °C.
Consider GATCTCTGATGAGATC ((((((....)))))), for which, in data set [1], the folding enthalpy is -33.3 kcal/mol. In addition, the Tm in data set [2] amounted to 51.3 °C.
On the same counts, the results for GCGGGGGGAAACCCCCAC (.(((((....))))).) are -11.2 kcal/mol and 46 °C.
On the same counts, the results for GATCGCAGTTGCGATC ((((((....)))))) are -41.1 kcal/mol and 68.6 °C.
Turning to GCATTGGGAAACCGATGC ((((.((....)).)))), the folding enthalpy in data set [1] was -50.4 kcal/mol. Besides, the Tm in data set [2] worked out at 53.3 °C.
Regarding CGAATCGGAAACGAATCG (((.(((....))).))), the folding enthalpy in data set [1] is -37.4 kcal/mol. In addition, the Tm in data set [2] came to 44.7 °C.
On the same counts, the results for GATCATGGGATGATC ((((((...)))))) are -30.7 kcal/mol and 44.6 °C.
GAAATACGAAAGTACTTC (((.(((....))).))): the folding enthalpy in data set [1] is -15.7 kcal/mol. In data set [2], the Tm turned out to be 29.5 °C.
In the same order, the values of GCAGAGCGAAAGCAGTGC (((..((....))..))) are -15.1 kcal/mol and 45.8 °C.
On the same counts, the results for GCTCTCCGAAAGGACAGC (((.(((....))).))) are -25.9 kcal/mol and 41.3 °C.
GATGAGGCGAAAGCCATC (((..(((....)))))): the folding enthalpy in data set [1] was -13.1 kcal/mol. The Tm in data set [2] worked out at 36.3 °C.
For GCAAGTTCGAAAGAATGC (((..(((....)))))), in data set [1], the folding enthalpy was -11.8 kcal/mol. The Tm in data set [2] came out at 27.3 °C.
In the same order, the values of GATCTCTATCGAGATC ((((((....)))))) are -39.4 kcal/mol and 51.1 °C.
Turning to GCATCGGGAAACTGATGC (((((.(....).))))), the folding enthalpy in data set [1] was -37.2 kcal/mol. Besides, the Tm in data set [2] was 55.7 °C.
For GCAAGCGGAAACGCTCGC ((.((((....)))).)), in data set [1], the folding enthalpy is -22.6 kcal/mol. For the same sequence, the Tm in data set [2] worked out at 52.7 °C.
In the case of GGCACAGGAAACTGTGTC (.(((((....))))).), in data set [1], the folding enthalpy was -32.2 kcal/mol. The Tm in data set [2] was found to be 54 °C.
With GGGTAGCGAAAGCTCCC (((.(((....)))))), the folding enthalpy in data set [1] was -40.3 kcal/mol. In addition, in data set [2], the Tm came out at 53.6 °C.
For GGAAATCGAAAGATGTCC (((.(((....))).))), in data set [1], the folding enthalpy is -29 kcal/mol. The Tm in data set [2] worked out at 40.9 °C.
Consider GTAAACCGAAAGGTATAC (((.(((....))).))), for which the folding enthalpy in data set [1] is -25.1 kcal/mol. The Tm in data set [2] turned out to be 40.5 °C.
In the same order, the values of TGGATGAAAATCCA (((((....))))) are -17.8 kcal/mol and 46.1 °C.
On the same counts, the results for CGCCTCCGGAAACGGGCG (((..(((....)))))) are -25.6 kcal/mol and 48.1 °C.
With GATCACACGTGTGATC ((((((....)))))), in data set [1], the folding enthalpy was -43.5 kcal/mol. Moreover, the Tm in data set [2] is 57.7 °C.
On the same counts, the results for GCCATTCGAAAGAAGGGC (((.(((....))).))) are -41 kcal/mol and 59.4 °C.
Regarding GATTCCGAAAGGATATC ((((((....))).))), in data set [1], the folding enthalpy was -20.7 kcal/mol. Also, the Tm in data set [2] worked out at 39.5 °C.
In the same order, the values of GCATGGGGAAACCCACGC ((.((((....)))).)) are -23.8 kcal/mol and 46.7 °C.
On the same counts, the results for GATCTCTTGAGAGATC ((((((....)))))) are -32.4 kcal/mol and 53.8 °C.
Take GATGGCGAAAGCCGTATC ((((((....)))..))): the folding enthalpy in data set [1] was -6.56 kcal/mol. The Tm in data set [2] amounted to 43.8 °C.
On the same counts, the results for GATCCACGGTTGGATC ((((((....)))))) are -37.7 kcal/mol and 48.9 °C.
In the same order, the values of GGACAAGGAAACCTGTCC (((((.(....).))))) are -31.4 kcal/mol and 47.2 °C.
In the same order, the values of GCAGACCGAAAGGTTGC (((.(((....)))))) are -28.9 kcal/mol and 53.5 °C.
